# Source: PubChem
# The list is not random: actives were taken first. Their share in the collection is about 2.6%.
# SENP8 block-1: inhibitors of human SENP8 protease | recombinant SENP8, Nedd8 substrate fluorescence | actives 0.64% (n = 360,000) | inhibition, % at 20 µM | Q96LD8; in the data active = inhibition mostly above about 40%, no sharp cut-off; inactive = mostly below about 27%
# SENP6 inh: inhibitors of human SENP6 protease; actives 1.8% (n = 330,000); Recombinant SENP6 catalytic domain, aminoluciferin luminescence; Q9GZR1; inhibition, % at 10 µM;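 active = inhibition above about 50% at the single tested dose, limit read from the data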;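 also: plate controls were DMSO wells with enzyme for no effect and DMSO wells lacking enzyme for full effect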
# Target sequence (Q9GZR1 628-1112 limits assumed): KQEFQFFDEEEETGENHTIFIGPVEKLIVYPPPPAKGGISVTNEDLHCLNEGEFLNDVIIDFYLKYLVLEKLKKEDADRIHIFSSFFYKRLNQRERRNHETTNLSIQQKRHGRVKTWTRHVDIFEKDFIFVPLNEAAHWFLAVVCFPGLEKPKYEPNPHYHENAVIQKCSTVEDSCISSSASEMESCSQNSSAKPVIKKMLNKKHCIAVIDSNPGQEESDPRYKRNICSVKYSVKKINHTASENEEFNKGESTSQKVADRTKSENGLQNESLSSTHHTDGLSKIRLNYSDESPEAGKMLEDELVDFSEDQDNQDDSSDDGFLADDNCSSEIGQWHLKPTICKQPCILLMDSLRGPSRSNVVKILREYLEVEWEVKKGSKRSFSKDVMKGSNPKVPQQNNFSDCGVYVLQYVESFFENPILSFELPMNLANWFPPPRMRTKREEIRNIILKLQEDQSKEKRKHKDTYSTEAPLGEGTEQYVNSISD
# SENP8 block-2: SENP8 protease inhibition. purified SENP8, Z-RLRGG-aminoluciferin cleavage, luminescence. Q96LD8. inhibition, % at 10 µM. actives 1.2% (n = 330,000); in the data active = inhibition above about 50%
# SENP7 inh: inhibitors of human SENP7 protease. Q9BQF6. recombinant SENP7, Z-RLRGG-aminoluciferin luminescence, 40 min. inhibition, % at 5 µM. actives 1.5% (n = 330,000);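 active = inhibition above about 50% at the single test dose, limit read from the data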;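 also: plate controls were DMSO with enzyme for no effect and no enzyme buffer wells for full effect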
# Platelet DG rel: platelet dense granule release activity; actives 0.22% (n = 300,000); AID 1663; human platelet-rich plasma, SFLLRN dense granule ATP release, luminescence; inhibition, %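 (compounds screened at 7.5 µM in platelet-rich plasma)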;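 active = mean replicate score, as percent of positive control, at or above 50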
# SENP1 FRET inh: blocks the human SENP1 SUMO protease catalytic domain | actives 0.21% (n = 360,000) | inhibition, % at 10 µM | Q9P0U3 | recombinant SENP1 catalytic domain, CyPet-SUMO1-YPet FRET cleavage;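 active = inhibition at least 30% at 10 µM, raw YFP signal under a set limit, fluorescence ratio 0.5 to 1.5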;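 also: 0% = enzyme with DMSO and 100% = no enzyme wells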
#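 Test system: recombinant human SENP1 catalytic domain, His6-tagged / Medium: pH 8 Tris buffer with EDTA, NaCl, BME, BSA, NP40, catalase / Also added: SUMO1 FRET substrate flanked by Cypet and Ypet, 25 nM / Times: 50 min reaction at room temperature / Signal: FRET, CFP and YFP emission / Control set: no-enzyme low control and enzyme-plus-DMSO high control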
# SENP8 confirm: human SENP8 inhibition, confirmed | shares compounds with SENP7 inh | Recombinant SENP8, Z-RLRGG-aminoluciferin luminescence, 60 min | inhibition, % at 12.5 µM | actives 40% (n = 6,200);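 active = mean inhibition across replicates above about 50%, limit read from the data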
# SENP6 confirm: confirmation of human SENP6 protease inhibitors; shares compounds with SENP7 inh; recombinant SENP6, Z-RLRGG-aminoluciferin luminescence; inhibition, % at 12.5 µM; actives 58% (n = 6,200); AID 488915
# SENP7 confirm: human SENP7 inhibition, confirmed; shares compounds with SENP7 inh; recombinant SENP7, Z-RLRGG-aminoluciferin luminescence, 40 min; inhibition, % at 12.5 µM; actives 69% (n = 6,200); AID 488917
# Casp3 select: caspase-3 inhibition (SENP selectivity assay); shares compounds with SENP7 inh; purified caspase-3, Z-DEVD-aminoluciferin luminescence, 60 min; inhibition, % at 12.5 µM; actives 60% (n = 6,200); AID 488918;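 active = mean inhibition above about 50%, limit read from the data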;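 also: plate controls were enzyme with DMSO for no effect and wells without caspase-3 for full effect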
# Luc interf: counter-screen for SENP inhibitors: luminescence interference | shares compounds with SENP7 inh | Pre-incubated SENP8/Z-RLRGG-aminoluciferin, luciferase luminescence interference | inhibition, % at 12.5 µM | actives 39% (n = 6,200) | AID 488919;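 active = mean inhibition above about 50% when retested at one dose, limit read from the data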;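 also: plate controls were DMSO wells with completed reaction for no effect and substrate without enzyme for full effect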
# Active calls of the source: *; ? = inconclusive; . = not tested or not shown.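 The calls were made as follows, unless noted: active = mean inhibition above about 50% in the one-dose retest (limit read from the data); inactive = the rest.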
SMILES,SENP8 block-1,SENP6 inh,SENP8 block-2,SENP7 inh,Platelet DG rel,SENP1 FRET inh,SENP8 confirm,SENP6 confirm,SENP7 confirm,Casp3 select,Luc interf
CN1CCSc2ccc(C(=O)Nc3cc(F)ccc3F)cc21,-421,88*,76*,89*,0,-60,86*,86*,96*,79*,25
Cc1ccnc(NC(=O)c2ccc(C(=O)c3ccccc3)cc2)c1,-1,80*,73*,70*,20,3,72*,69*,93*,85*,78*
CCOc1ccc2oc(C(=O)Nc3ccc(C)cn3)c(C)c2c1,-115,.,.,.,.,-14,.,.,.,.,.
COc1cc(NC(=O)c2ccccn2)cc(OC)c1OC,2,-13,-8,-3,3,-1,.,.,.,.,.
CC1(C(=O)Nc2ccc3nc[nH]c3c2)CCN1C(=O)CCc1ccccc1 (stereo not given),5,.,.,.,.,0,.,.,.,.,.
CN1CCN(/N=C/c2ccc(-c3ccccc3)cc2)CC1,2,22,79*,83*,12,4,82*,86*,98*,90*,50*
C=CCNC(=O)C1CC(=O)N(c2ccc(OCc3ccc(F)cc3)cc2)C1 (stereo not given),8,92*,79*,91*,18,2,65*,86*,96*,88*,23
CN1CCN(C(=O)/C(=C/c2cccnc2)NC(=O)c2cccc(Br)c2)CC1,12,-33,-5,-2,-36,-1,.,.,.,.,.
O=C(Nc1nc2ccccc2s1)c1ccc([N+](=O)[O-])o1,6,76*,50*,60*,7,-1,-28,-20,-6,-6,-6
c1ccc(-c2nc(C3CCCCC3)no2)cc1,13,59*,12,34,-3,0,-5,-1,57*,13,5
O=C(Nc1ccc(N2CCCCC2)cc1)c1cncc(Br)c1,22,-36,30,52*,18,4,48,38,62*,68*,8
Cc1[nH]n(C(N)=S)c(=O)c1C(c1ccccc1)C(C#N)C#N (stereo not given),11,-8,2,1,-3,3,.,.,.,.,.
O=C(/C=C/Nc1ccc(F)cc1F)c1cccs1,-138,96*,97*,99*,36,-49,-8,100*,104*,98*,27
O=C(/C=C/c1ccc(Br)cc1)c1ccco1,17,-9,-14,-8,1,0,.,.,.,.,.
CCCn1c(O)c(N=Nc2ccc3ccccc3n2)c2ccccc21,25,95*,85*,93*,4,17,42,57*,61*,70*,0
Cc1nc(NC(=O)c2cccs2)ccc1Br,-11,-14,70*,81*,4,2,82*,82*,95*,80*,70*
Cc1ccc(S(=O)(=O)N[C@H](C(=O)N2CCC(C(=O)N[C@@H](CC(=O)O)C(=O)O)CC2)C(C)C)cc1,13,-6,-3,-4,-1,1,.,.,.,.,.
Cc1cccc(NC(=O)c2cc(-c3cc(C)cc(C)c3O)n[nH]2)c1,6,15,-10,5,-1,-2,.,.,.,.,.
O=c1/c(=C\c2ccc3c(c2)OCO3)sc2n1CCCN=2,-45,78*,55*,69*,14,-1,1,28,61*,46,46
COC(=O)Cc1ccc(NC(=S)N2CCCCC2C)cc1 (stereo not given),7,-4,4,9,-1,0,.,.,.,.,.
Cc1noc(C)c1C(=O)OCC(=O)C12CC3CC(CC(C3)C1)C2,8,3,-6,0,5,1,.,.,.,.,.
Cc1cccc(C(=O)Nc2ccc3ccccc3c2)c1,7,83*,73*,75*,-7,1,74*,76*,94*,58*,30
Cc1cc(/C=C2\C(=O)NN(c3ccccc3)C2=O)c(C)n1-c1ccccc1O,53*,8,19,34,9,3,.,.,.,.,.
CC(=O)Nc1cc(-c2ccc(N3CCN(C)CC3)cc2)cn2c(-c3ccc(S(C)(=O)=O)cc3)cnc12,-210,.,.,.,.,22,.,.,.,.,.
Cc1ccc(NC(=O)Cc2noc3ccccc23)cc1,3,51*,24,44,-2,0,47,47,74*,61*,17
SMILES,SENP8 block-1,SENP6 inh,SENP8 block-2,SENP7 inh,Platelet DG rel,SENP1 FRET inh,SENP8 confirm,SENP6 confirm,SENP7 confirm,Casp3 select,Luc interf
CN=c1scc(-c2cccs2)n1/N=C/c1ccc(O)c(O)c1O,30,79*,82*,57*,60*,3,95*,95*,99*,80*,82*
Cc1cccc(S(=O)(=O)N2CCN(Cc3ccc4c(c3)OCO4)CC2)c1,3,12,3,-5,-8,1,.,.,.,.,.
Clc1ccc(-c2nsc(N3CCOCC3)n2)c(Cl)c1,11,77*,65*,68*,4,1,66*,64*,89*,72*,49
COC(=O)c1sc(NC(=O)c2ccc(C)o2)nc1C,-144,46,38,50,?,1,.,.,.,.,.
Cc1ncc(CO)c(/C=N/N=C/c2ccccc2O)c1O,-35,60*,32,25,10,21,7,7,9,9,5
NC(=O)c1c(-c2ccc(Cl)cc2Cl)csc1NC(=O)Cc1ccccc1,17,.,.,.,-6,1,.,.,.,.,.
c1ccc(-c2cc3ccccc3[nH]2)cc1,-388,39,30,21,-2,5,.,.,.,.,.
COC(=O)[C@@]12C[C@@H](CC(=O)N3CCOCC3)C(=O)N(Cc3ccccc3)C1=CCC(C)(C)C2,30,.,.,.,.,3,.,.,.,.,.
O=C(O)/C=C/C(=O)NCc1csc2ccccc12,27,-25,8,3,-15,2,.,.,.,.,.
Cc1ccc2c(c1)C(N1CCCC1=O)CC(c1ccco1)N2 (stereo not given),-473,94*,95*,-8,14,-18,22,82*,100*,95*,17
O=C(O)c1ccc(-c2ccc(OS(=O)(=O)c3ccccc3F)cc2)cc1,14,57*,41,8,27,-17,44,42,60*,11,6
